Rows were chosen to be rich in hits. Some 2.5% of all compounds tested hit in one or more screens of this group.
PKA inh – inhibitors of human protein kinase A | PKA Kemptide phosphorylation, Kinase-Glo ATP luminescence | inhibition, % at 6 µM | 65,000 tested, 0.1% active | AID 524;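 active = inhibition above the screen-wide mean inhibition plus 3 SD, cut at about 21% in these data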
RORa activator – RORA (human) activation | P35398 | CHO-K1 Gal4-RORA LBD luciferase reporter, luminescence; percent increase over mock-subtracted basal signal | activation, % at 10 µM | 65,000 tested, 1.5% active | AID 560;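 active = activation above the mean of all tested compounds plus 3 SD, cut at about 49% in these data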;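 also: 0% = DMSO-treated RORA cells and 100% = added signal equal to DMSO minus mock-transfected cells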
Target sequence (P35398 whole entry, looked up, the tested form may be a part): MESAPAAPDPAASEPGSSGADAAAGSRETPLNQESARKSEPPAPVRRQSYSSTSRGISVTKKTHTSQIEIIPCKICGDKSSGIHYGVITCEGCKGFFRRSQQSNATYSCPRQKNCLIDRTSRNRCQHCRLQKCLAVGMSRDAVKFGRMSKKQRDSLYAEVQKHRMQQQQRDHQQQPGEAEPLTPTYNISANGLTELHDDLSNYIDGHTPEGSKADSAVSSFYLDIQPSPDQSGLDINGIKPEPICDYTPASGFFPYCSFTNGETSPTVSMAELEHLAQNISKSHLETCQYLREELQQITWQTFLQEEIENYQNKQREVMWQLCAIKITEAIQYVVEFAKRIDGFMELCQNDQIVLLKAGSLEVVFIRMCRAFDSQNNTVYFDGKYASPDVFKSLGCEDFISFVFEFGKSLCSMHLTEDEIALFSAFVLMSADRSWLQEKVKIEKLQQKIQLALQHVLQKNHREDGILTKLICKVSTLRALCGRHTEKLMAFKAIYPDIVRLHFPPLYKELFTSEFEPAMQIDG
MT1-MMP txn act – MT1-MMP promoter transcription activation; HT1080 MT1-MMP promoter luciferase reporter, luminescence, overnight; stronger effect = higher value; activation factor at 10 µM; 86,000 tested, 0.16% active; AID 750;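 active = activation factor of at least 2 for MT1-MMP transcription at 10 µM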
ROCK2 blocker – ROCK2 (human) kinase inhibition; inhibition, % at 6 µM; 60,000 tested, 0.35% active; purified ROCK2, Kinase-Glo ATP depletion luminescence; O75116;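 active = inhibition above the screen-wide mean inhibition plus 3 SD, cut at about 18% in these data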;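 also: plate controls were DMSO wells for no effect and Y-27632 control wells after no-enzyme background subtraction for full effect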
JNK3 inh – JNK3 (human) kinase inhibition; purified JNK3 kinase activity, HTS; P53779; 60,000 tested, 0.61% active; inhibition, % at 8 µM; in the data active = inhibition above about 17%;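 also: 0% = DMSO and 100% = reference inhibitor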
SF1 activator – activates the human nuclear receptor SF-1; Q13285; CHO-K1 Gal4-SF-1 LBD luciferase reporter; % increase over DMSO SF-1-specific signal; activation, % at 10 µM; 65,000 tested, 1.9% active; AID 522;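 active = activation above the mean activation of all tested compounds plus 3 SD, cut at about 50% in these data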
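Test system: transient Gal4-SF-1 LBD reporter, CHO-K1; Amount: 4,000 CHO-K1 cells per well; Doses: 10 µM only; Timing: compound exposure 20 h at 37 °C; Signal: luciferase light emission; Read-out basis: percent activation relative to DMSO median and mock-transfected background; Control set: DMSO negative control and −SF1 background wells; Replicates: one test per compound.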
* marks the source's active call; other numbers are inactive results; . = no result shown.

SMILES | PKA inh | RORa activator | MT1-MMP txn act | ROCK2 blocker | JNK3 inh | SF1 activator
O=C(CSCc1ccccc1)Nc1nccs1 | 3.4 | -5.3 | 1.2 | 3.2 | -1.2 | -5.4
Cc1ccc(NC(=O)Cc2ccc(F)cc2)cc1 | . | . | 1.6 | . | . | .
CC(=O)Nc1ccc(-c2cn3ccsc3n2)cc1 | 6.4 | 40.5 | 0.9 | 2.5 | 6.9 | 33.4
Cc1cc(OCC(=O)NCc2nc(-c3ccccc3)no2)c(C)cc1Br | 12.9 | -12.6 | 1.1 | 8.7 | 5.2 | -1.9
CN(C(=O)c1ccco1)c1nnc(C23CC4CC(CC(C4)C2)C3)s1 | 2.8 | 60.9* | 1.6 | 0.0 | -3.8 | 75.7*
CCN1C(=S)SC(=O)C1=C1C=C(C)N(Cc2ccco2)C(C)=C1 | 10.0 | 18.5 | 1.8 | . | . | 52.9*
Nc1c(C(=O)Nc2ccc(Cl)cc2)oc2ccccc12 | 7.7 | 74.3* | 1.7 | 5.2 | 6.1 | 105.7*
Cn1c(NCc2c[nH]c3ccccc23)nc2ccccc21 | 7.3 | 63.8* | 1.5 | 1.0 | 4.2 | 77.6*
CC(C)C(=O)Nc1ccc2oc(-c3cc(F)c(F)cc3Cl)nc2c1 | . | . | 1.4 | . | . | .
COc1cc(N2CCCC2)c(OC)cc1/C=c1/sc2nc3ccccc3n2c1=O | 4.1 | 8.7 | 1.5 | 8.9 | -4.2 | 54.4*
COC(=O)[C@@]1(Cc2ccc(OC)cc2)[C@H]2c3cc(C(=O)N(C)C)n(Cc4ccc(C)o4)c3C[C@H]2CN1C(=O)c1ccccc1 | . | . | 1.2 | . | . | .
O=C(CSc1nc2ccccc2[nH]1)N1CCN(c2ccccc2)CC1 | -0.1 | -0.8 | 1.1 | 4.8 | -3.1 | 11.3
Nc1c(C(=O)NC2CCCCC2)nsc1C(=O)OCC(=O)NC1CCCCC1 | 0.7 | -5.7 | 1 | 10.6 | 1.9 | -0.2
O=C(c1ccccc1)c1nc[nH]c1C(=O)Nc1ccccn1 | 4.4 | 0.6 | 0.9 | 10.0 | 18.2* | 0.3
CC(C)Oc1cc(O)c2c(=O)c(-c3ccc(O)cc3)coc2c1 | 8.2 | 45.7 | 1 | 7.4 | -0.5 | 58.3*
COc1cccc(CN2C(=O)CN(C3CCCCC3)C(=O)C2c2ccc(F)cc2)c1 (stereo not given) | -0.6 | -7.5 | 1.2 | . | . | -5.4
CNC(=O)C1(C)C=CCN1C(=O)OC (stereo not given) | . | . | 1.3 | . | . | .
COC(=O)Cc1cnc(NC(=O)C2C3CCC(C3)C2C(=O)O)s1 (stereo not given) | 3.8 | 12.4 | 1.1 | 1.3 | 1.5 | -11.6
COc1cccc(Cn2c(-c3nonc3N)nc3ccccc32)c1 | -5.1 | 12.6 | 1.1 | -4.9 | 3.2 | 62.3*
O=C(Nc1cnc2ccccc2c1)c1ccncc1 | 3.9 | 73.7* | 1.1 | 3.7 | 1.1 | 29.6
COc1ccc(-c2coc3cc(O)cc(O)c3c2=O)cc1 | 0.0 | 30.5 | 1.1 | -0.8 | -6.0 | 97.2*
COc1cccc(-c2nnc3n2N=C(C(C)(C)C)CS3)c1 | -2.6 | -62.3 | 1.4 | . | . | -38.9
COc1cccc(OCc2nc3ncc(Br)cc3[nH]2)c1 | 7.3 | 60.4* | 1.4 | 1.9 | 12.0 | 76.1*
CCC1=C2CC[C@H]3C(=O)NC(=O)[C@H]3[C@H]2[C@@]2(C)C(=O)N(CC3CC3)C(=O)N2C1=O | . | . | 1.1 | . | . | .
Cc1nc2c3cnn(-c4ccc(C)c(C)c4)c3ncn2n1 | -2.9 | 43.8 | 1.3 | 4.6 | 2.1 | 65.1*
SMILES | PKA inh | RORa activator | MT1-MMP txn act | ROCK2 blocker | JNK3 inh | SF1 activator
CCC1=C(OC(=O)N(CC)CC)N2C(=O)OC(=NCCOC)[C@]2(C)[C@H]2C1=CC[C@H]1C(=O)N(CC)C(=O)[C@H]12 | . | . | 1.1 | . | . | .
O=C(CN1N=C(C(F)(F)F)CC1(O)c1ccc([N+](=O)[O-])cc1)c1ccccc1 (stereo not given) | . | . | 1.1 | . | . | .
COc1ccc2nc(/N=C(\N)NC(=O)C(C)(C)C)nc(C)c2c1 | -1.8 | 11.8 | 1.6 | 2.5 | -5.5 | 34.2
CCOC(=O)c1cnc(-c2ccccc2)nc1N | 1.6 | 47.7 | 1 | 1.6 | 2.1 | 63.8*
Cc1ccc(C)c(/C(O)=C2\C(=O)C(=O)N(CCCN(C)C)C2c2cccnc2)c1 (stereo not given) | 8.1 | 7.6 | 0.9 | . | . | -10.2
C=CCn1c(C)cc(C(=O)CSc2nc3ccccc3c(=O)[nH]2)c1C | 5.3 | -36.8 | 1.8 | 6.4 | -0.9 | 111.9*
O=C(NCc1ccco1)c1cc(-c2ccc3c(c2)OCO3)on1 | 9.4 | 51.0* | 1.7 | 4.4 | -4.8 | 42.7
C#CCn1cnc2c(cnn2-c2ccc(C)c(C)c2)c1=O | -2.2 | 19.6 | . | -0.7 | -1.5 | 57.9*

Assay outcomes deposited in PubChem BioAssay by several laboratories.
